Where “and” joins values, the source holds several entries; their conditions need not be identical. Equal entries are not always repeated. A number with no mark means an inactive call. The list shows a part of the results. Inconclusive results are not listed. Calls of active or inactive are those of the source.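 How the source made its calls, unless noted: active means thallium flux slope above the same plate's solvent-control mean plus 3 SD in both duplicate wells; inconclusive means duplicate wells that disagreed; inactive means the rest.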

The first assay can be described thus: native HEK Tl+ uptake effects, second counter-screen – HEK cells, counterscreen 2, counter-screen for KCC2 modulator project, confirmation (AID 1718).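 Further: run without ouabain in cells lacking the KCC2 cotransporter; slope of fluorescence scaled to its starting value between 10 and 20 s.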 The following applies: HEK293 parental, thallium flux FluoZin-2 fluorescence slope; at 10 µM. In outline: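 Test system: parental HEK cells / Reagent: thallium sulfate stimulus, 12 mM in buffer, pH 7.3 / Compound: single 10 µM final compound dose, 0.1% DMSO / Timing: overnight cell culture at 37 °C, 48 min dye loading, compound before thallium / Detection: FluoZin-2 fluorescence kinetics / Read-out: rate of F/F0 rise, 10–20 s after thallium addition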
For orientation: A counterscreen serves to expose hits that act by an unwanted route or on another target.
On to `O=C(Nc1ccccc1F)C1C2C=CC3(O2)C1C(=O)N(c1cccnc1)C3C(=O)NC1CCCCC1` (configuration not stated), for which the thallium flux slope was 0.0108.
On the same count and under the same terms, the same measure for `CCOC(=O)c1ccccc1N1C(=O)C2Sc3[nH]c(=O)sc3C(/C=C/c3ccccc3)C2C1=O` (configuration not stated): 0.0106; for `Cc1ccc(C(=O)NC(=S)Nc2ccccc2C)cc1`: 0.0284 (active); for `CC(C)CNC(=S)NC(=O)c1ccc(Cl)cc1`: 0.0594 (active).
On the same count and under the same terms, to `CC(C)(C)c1ccc(C(=O)NCC(=O)OCN2C(=O)c3ccccc3C2=O)cc1` belongs 0.0105; to `COc1ccc(Cl)cc1S(=O)(=O)Nc1cccc(C(=O)O)c1`, 0.0107; to `C/C(=C\C(=O)c1ccc(Br)cc1)N1CCCCC1`, 0.0111 (active).
For the compound `CCOC(=O)c1c(NC(=S)NC)sc2c1CCCC2`, the thallium flux slope was 0.101 (active).
Still for that read-out and setting: the same measure for `CCn1c(SCC(=O)c2ccc3ccccc3c2)nnc1-c1cccs1`: 0.0101.
The same measure, in the same setting: the same measure for `Cc1ccc(-c2noc(CN3CCN(Cc4ccccc4)CC3)n2)cc1`: 0.0101; for `Cc1sc2ncnc(Sc3nc4ccccc4s3)c2c1C`: 0.0107; for `CCC(CC)NC(=O)CSc1nnc(-c2c[nH]c3ccccc23)o1`: 0.0106.
For the compound `C=CCn1c(=S)[nH]c2nc3c(cc2c1=O)COC(C)(C)C3`, the thallium flux slope was 0.0123.
On the same count and under the same terms, the same measure for `Cc1cccc(N(CC(O)CN(C)C)S(=O)(=O)c2ccccc2)c1` (configuration not stated): 0.0103; for `C[C@@H](C(=O)Nc1ccc2ccccc2c1)[C@@H]1C[C@@]1(C)[C@@H](NC(=O)c1cccnc1)c1ccccc1`: 0.0098.
With `CC[C@@H](C)[C@@H](C(=O)N1CCN(C(=O)OC(C)(C)C)CC1)n1cc(CCC(=O)O)nn1`, the thallium flux slope is 0.0111.
With `O=C(CSc1cccc2cccnc12)N/N=C/c1cccnc1`, the thallium flux slope is 0.0116 (active).
Still for that read-out and setting: to `N#Cc1c(-c2ccc(Cl)cc2)c2c([nH]c1=S)CCCC2` belongs 0.0192 (active); to `CN1c2ccccc2-c2nc3ccccc3n2C1c1ccco1` (configuration not stated), 0.0097.

A short description of a further assay: loss of swimming-algae plug formation – whole organism, Chlamydomonas reinhardtii, WT vs cilia-less mutant, absorbance, 96-well, primary screen (AID 463189;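 active means inhibition at or above 50% relative to wild type and mutant plate controls; inactive means inhibition below 50%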;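 further: 0% = wild type cc124 cells in DMSO and 100% = ciliumless bld1 mutant cells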). The following applies: Chlamydomonas reinhardtii gravitaxis, OD600 absorbance, 2 days; at 10 µM; stronger effect = higher value.
For `Cc1cc(=O)oc2c(CN3CCN(C)CC3)c(O)c(Cl)cc12`, the inhibition (in general, the drop in the measured response relative to a control, in per cent) was -9.73%.
Same read-out and setting: the same measure for `C1CNCCNCCNCCN1`: 1.09%.
Same read-out and setting: to `CC(C(=O)O)c1ccc(-c2ccccc2)c(F)c1` (configuration not stated) belongs 42.5%; to `Cc1c(C)c2cc(Cl)c(O)c(CN3CCCCC3)c2oc1=O`, 20.3%; to `Cc1oc2nc(SCCCC(=O)NCCCO)nc(N)c2c1C`, 0.255%.
The same measure, in the same setting: to `CCN(CC)CCNC(=O)c1ccc(NC(C)=O)cc1` belongs -7.67% and -9.65%; to `COC(=O)CC1SC(=O)NC1=O` (configuration not stated), 6.27%; to `Cc1cc(OCC(=O)Nc2ccc3oc(-c4ccncc4)nc3c2)ccc1Cl`, -0.755%.
Consider `CCn1cc(C(=O)O)c(=O)c2cc(F)c(N3CCNCC3)nc21`, for which the inhibition was -14%.
Still for that read-out and setting: the same measure for `COc1ccc(C(=O)Cn2c(N3CCCCC3)nc3c2c(=O)n(C)c(=O)n3C)cc1OC`: 12.6%; for `C=CCn1c(=S)[nH]c2nc3c(cc2c1=O)COC(C)(C)C3`: -8.98%.
Still for that read-out and setting: the same measure for `Cc1cccc(N(CC(O)CN(C)C)S(=O)(=O)c2ccccc2)c1` (configuration not stated): 30.7%; for `c1ccc(-c2nnc(OCCN3CCOCC3)c3ccccc23)cc1`: -11.2%; for `C[C@@H]1CCC[C@H](C)N1NC(=O)c1ccc(Cl)c(S(N)(=O)=O)c1`: 24.4%.
As for `CCN(CC)CCN1C(=O)C(O)=C(C(=O)c2ccco2)C1c1ccccn1` (configuration not stated), the inhibition is 14.9%.
Consider `CCC1CCCCN1c1nc(-c2ccncc2)nc2ccccc12` (configuration not stated), for which the inhibition is 132% (active).
Still for that read-out and setting: to `CN1c2ccccc2-c2nc3ccccc3n2C1c1ccco1` (configuration not stated) belongs 3.48%.

Another assay can be described thus: blockers of RIG-like receptor reporter activation – cell-based, Sendai virus stimulus, luciferase, 10K MLSCN set, TLR/RLR signaling modifier project, primary screen (AID 602276;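 active means inhibition at or above 50% at 10 µM; inactive means inhibition below 50%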;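 further: firefly luciferase from ISG56 promoter only with Renilla not read in this screen; 0% = Sendai virus plus DMSO and 100% = medium plus DMSO without virus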). As to conditions: HEK293 RL24 IRF3 luciferase reporter, at 10 µM, stronger effect = higher value. On the technique in general: Reporter assays use an easily measured gene product as a stand-in for the process of interest.
In the case of `Cc1cc(=O)oc2c(CN3CCN(C)CC3)c(O)c(Cl)cc12`, the inhibition was 14.9%.
Regarding `C1CNCCNCCNCCN1`, the inhibition was 13.2%.
Turning to `CC(C(=O)O)c1ccc(-c2ccccc2)c(F)c1` (configuration not stated), the inhibition is 18.5%.
Turning to `Cc1c(C)c2cc(Cl)c(O)c(CN3CCCCC3)c2oc1=O`, the inhibition is 4.19%.
Still for that read-out and setting: the same measure for `Cc1oc2nc(SCCCC(=O)NCCCO)nc(N)c2c1C`: 12.9%.
`CCN(CC)CCNC(=O)c1ccc(NC(C)=O)cc1`: the inhibition is 12.9%.
On the same count and under the same terms, the same measure for `CCCC(=O)N1c2ccccc2NC2=C(C(=O)CCC2)C1c1ccc(F)cc1` (configuration not stated): 8.4%.
With `COC(=O)CC1SC(=O)NC1=O` (configuration not stated), the inhibition is 1.46%.
As for `Cc1cc(OCC(=O)Nc2ccc3oc(-c4ccncc4)nc3c2)ccc1Cl`, the inhibition is -19.3%.
With `CCn1cc(C(=O)O)c(=O)c2cc(F)c(N3CCNCC3)nc21`, the inhibition is 3%.
The same measure, in the same setting: the same measure for `COc1ccc(C(=O)Cn2c(N3CCCCC3)nc3c2c(=O)n(C)c(=O)n3C)cc1OC`: 14.5%; for `C=CCn1c(=S)[nH]c2nc3c(cc2c1=O)COC(C)(C)C3`: 14.5%.
Still for that read-out and setting: to `c1ccc(-c2nnc(OCCN3CCOCC3)c3ccccc23)cc1` belongs 15.1%.
For `C[C@@H]1CCC[C@H](C)N1NC(=O)c1ccc(Cl)c(S(N)(=O)=O)c1`, the inhibition is 3.39%.
Regarding `CCN(CC)CCN1C(=O)C(O)=C(C(=O)c2ccco2)C1c1ccccn1` (configuration not stated), the inhibition is 15.6%.
Consider `CCC1CCCCN1c1nc(-c2ccncc2)nc2ccccc12` (configuration not stated), for which the inhibition was 24.2%.
